Laboratory results: ChEMBL document CHEMBL4715702, “Overcoming multidrug resistance by targeting mitochondria with NO-donating doxorubicins” (Bioorg Med Chem, 2016)
Activity calls are given as the source filed them. The rule behind the calls is not given here.

Key:
[1] = tested on: HT-29; test: Upregulation of iNOS protein expression in human HT-29 cells; assay type: functional, cell-based
Summary of the method: (§1)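 HT29 and HT29/dx cells incubated 24 h with compound or fresh medium; lysed in MLB buffer pH 7.5, sonicated, centrifuged 13,000 x g 10 min 4°C; iNOS detected in whole-cell lysate by Western blotting.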

[2] = Prodrug release in doxorubicin-resistant human HT-29 cells assessed as increase in NO level by measuring induction of P-glycoprotein nitration in plasma membrane at 5 uM incubated for 24 hrs by western blot analysis; assay type: cell membranes, Cell membrane; settings: ht-29, 24 h
Summary of the method: (§2)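 Cells 24 h with 5 µmol/L compound. Plasma-membrane proteins isolated by surface biotinylation, 50 µg run on SDS-PAGE, probed for Pgp with pancadherin loading control; nitration detected by Western blot, peroxidase secondary and chemiluminescence. Representative of three experiments.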

[3] = tested on: HT-29; test: Induction of apoptosis in human HT29 cells assessed as activation of caspase 3 using DEVD-AMC substrate at 5 uM incubated for 24 hrs by fluorescence based assay; assay type: functional, cell-based
Summary of the method: (§3)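 Cells 24 h in 5 µmol/L compound or fresh medium, lysed in HEPES/KOH buffer pH 7.5. 20 µg lysate incubated 1 h at 37°C with 20 µmol/L LEHD-AMC (caspase 9) or DEVD-AMC (caspase 3) in HEPES/CHAPS/sucrose/DTT buffer pH 7.5. Stopped with ice-cold 0.1% TCA; AMC fluorescence ex 380/em 460 nm, converted to nmol AMC/µg protein via AMC standards. Triplicate.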

[4] = Prodrug release in human HT-29 cells assessed as increase in NO level by measuring induction of P-glycoprotein nitration in plasma membrane at 5 uM incubated for 24 hrs by western blot analysis; assay type: cell membranes, Cell membrane; settings: ht-29, 24 h; summary of the method: as §2
[5] = tested on: HT-29; test: Upregulation of iNOS protein expression in doxorubicin-resistant human HT-29 cells; assay type: functional, cell-based; summary of the method: as §1
[6] = tested on: HT-29; test: Cytotoxicity against doxorubicin-resistant human HT-29 cells assessed as LDH release at 5 uM incubated for 24 hrs; assay type: functional, cell-based
Summary of the method: (§4)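 Extracellular medium spun 12,000 × g 5 min; cells detached, sonicated in 82.3 mmol/L triethanolamine phosphate-HCl pH 7.6. LDH activity read in medium and lysate at 340 nm over 6 min, as µmol NADH oxidized/min/dish; extracellular LDH given as % of total dish activity. Compounds from DMSO stock, 5 µM final, 1% DMSO; controls 1% DMSO. Triplicate, mean ± SD.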

[7] = tested on: HT-29; test: Cytotoxicity against human HT-29 cells assessed as LDH release at 5 uM incubated for 24 hrs; assay type: functional, cell-based; summary of the method: as §4
[8] = Prodrug release in doxorubicin-resistant human HT-29 cells assessed as increase in NO level by measuring nitrite release at 5 uM incubated for 24 hrs by spectrophotometric analysis; assay type: ADME, cell-based; settings: ht-29, 24 h
Summary of the method: (§5)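 After 24 h culture with 5 µmol/L compound, medium mixed 1:1 with Griess reagent, 10 min 37°C in dark, absorbance 540 nm. Cell-free blank subtracted; nitrite expressed as nmol/mg cell protein. HT29/dx maintained in 200 nmol/L DOXO. Triplicate, mean ± SD (n = 3).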

[9] = Prodrug release in doxrubicin-resistant human HT-29 cells assessed as increase in NO level by measuring induction of P-glycoprotein nitration in mitochondria at 5 uM incubated for 24 hrs by western blot analysis; settings: ht-29, 24 h
Summary of the method: (§6)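 Cells 24 h with 5 µmol/L compound. Mitochondrial extracts, 10 µg protein, run on SDS-PAGE and probed for Pgp, porin as loading control; nitration detected by Western blot with peroxidase secondary and chemiluminescence. Representative of three experiments.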

[10] = Prodrug release in human HT-29 cells assessed as increase in NO level by measuring plasma membrane associated MRP1/BCRP nitration mediated drug uptake at 5 uM incubated for 24 hrs by spectrofluorometric analysis; assay type: ADME, cell membranes; settings: ht-29, 24 h
Summary of the method: (§7)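 Cells 24 h with 5 µmol/L compound; DOXO in whole-cell lysates measured fluorimetrically (ex 475/em 553 nm), cell-free blank subtracted, converted to nmol DOXO/mg protein by calibration curve. Triplicate, mean ± SD.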

[11] = Prodrug release in human HT-29 cells assessed as increase in NO level by measuring induction of P-glycoprotein nitration in mitochondria at 5 uM incubated for 24 hrs by western blot analysis; settings: ht-29, 24 h; summary of the method: as §6
[12] = Prodrug release in human HT-29 cells assessed as increase in NO level by measuring nitrite release at 5 uM incubated for 24 hrs by spectrophotometric analysis; assay type: ADME, cell-based; settings: ht-29, 24 h; summary of the method: as §5
[13] = Stability of the compound assessed as human serum esterase-mediated compound hydrolysis by measuring half life at 100 uM by RP-HPLC analysis; assay type: ADME, cell-free
Summary of the method: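 Compound from 10 mM DMSO stock added to human male AB serum preheated to 37 °C, 100 µM final, incubated at 37 ± 0.5 °C. Aliquots deproteinized with acetonitrile/0.1% HCOOH, centrifuged, filtered. Parent and degradation products quantified by RP-HPLC (234 and 480 nm) against 1–100 µM calibration. At least triplicate.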

[14] = Prodrug release in doxorubicin-resistant human HT-29 cells assessed as increase in NO level by measuring mitochondria associated MRP1/BCRP/P-gp nitration mediated drug uptake at 5 uM incubated for 24 hrs by spectrofluorometric analysis; assay type: ADME; settings: ht-29, 24 h
Summary of the method: (§8)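 Cells 24 h with 5 µmol/L compound; mitochondrial fractions isolated (porin check by immunoblot), DOXO measured fluorimetrically (ex 475/em 553 nm) with blank subtraction and calibration curve; expressed as nmol DOXO/mg mitochondrial protein. Triplicate, mean ± SD.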

[15] = Prodrug release in human HT-29 cells assessed as increase in NO level by measuring mitochondria associated MRP1/BCRP/P-gp nitration mediated drug uptake at 5 uM incubated for 24 hrs by spectrofluorometric analysis; assay type: ADME; settings: ht-29, 24 h; summary of the method: as §8
[16] = tested on: HT-29; test: Induction of apoptosis in doxorubicin-resistant human HT29 cells assessed as activation of caspase 3 using DEVD-AMC substrate at 5 uM incubated for 24 hrs by fluorescence based assay; assay type: functional, cell-based; summary of the method: as §3
[17] = tested on: HT-29; test: Induction of apoptosis in doxorubicin-resistant human HT29 cells assessed as activation of caspase 9 using LEHD-AMC substrate at 5 uM incubated for 24 hrs by fluorescence based assay; assay type: functional, cell-based; summary of the method: as §3
[18] = Prodrug release in doxorubicin-resistant human HT-29 cells assessed as increase in NO level by measuring plasma membrane associated MRP1/BCRP nitration mediated drug uptake at 5 uM incubated for 24 hrs by spectrofluorometric analysis; assay type: ADME, cell membranes; settings: ht-29, 24 h; summary of the method: as §7
[19] = tested on: HT-29; test: Induction of apoptosis in human HT29 cells assessed as activation of caspase 9 using LEHD-AMC substrate at 5 uM incubated for 24 hrs by fluorescence based assay; assay type: functional, cell-based; summary of the method: as §3
[20] = tested on: H9c2; test: Cardiotoxicity against rat H9c2 cells assessed as LDH release at 5 uM incubated for 24 hrs; assay type: toxicity, cell-based; settings: h9c2, 24 h; summary of the method: as §4

Activity [2]: Not Active
Activity [4]: Not Active
Drug metabolism [8]: Metabolite_Detected
Activity [9]: Active
Drug uptake [10]: Active
Activity [11]: Active
Drug metabolism [12]: Metabolite_Detected
half-life at 100 µM [13]: 21.7 h
Drug uptake [14]: Active
Drug uptake [15]: Active
Drug uptake [18]: Active
Compound: COc1cccc2c1C(=O)c1c(O)c3c(c(O)c1C2=O)C[C@@](O)(C(=O)COC(=O)C(C)(C)CO[N+](=O)[O-])C[C@@H]3O[C@H]1C[C@H](N)[C@H](O)[C@H](C)O1.Cl
Activity [1]: Active
Activity [3]: Active
Activity [5]: Active
Activity [6]: Active
Activity [7]: Active
Activity [16]: Active
Activity [17]: Active
Activity [19]: Active
Activity [20]: Non-Toxic
